Assay results taken from ChEMBL document CHEMBL3616436, “Synthesis, cytotoxicity and antimicrobial activity of thiourea derivatives incorporating 3-(trifluoromethyl)phenyl moiety” (Eur J Med Chem, 2015).

What was measured:
[1] = test system: Staphylococcus epidermidis; assay: Inhibition of biofilm formation in Staphylococcus epidermidis ATCC 12228 at 8 ug/ml after 24 hrs using MTT staining by spectrophotometer analysis; assay type: functional; settings: ATCC 12228, 24 h
Procedure, shortened: (§1)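 Methicillin-resistant hospital isolates or ATCC strains of S. epidermidis were grown overnight in tryptone soy broth with 0.5% glucose. Inoculum of 10^7 CFU/mL was mixed 1:1 with compound in TSB-glucose and incubated 24 h at 37 °C. Non-adherent cells were washed off with PBS, and wells were stained with MTT (0.5% in PBS) for 2 h at 37 °C. Stain was solubilized in DMSO/glycine buffer and read at A554. Inhibition is relative to drug-free control; quadruplicates.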

[2] = test system: Staphylococcus epidermidis; assay: Inhibition of biofilm formation in Staphylococcus epidermidis ATCC 35984 at 8 ug/ml after 24 hrs using MTT staining by spectrophotometer analysis; assay type: functional; settings: ATCC 35984, 24 h; procedure, shortened: as §1
[3] = test system: Staphylococcus epidermidis; assay: Inhibition of biofilm formation in Staphylococcus epidermidis 62/04 at 8 ug/ml after 24 hrs using MTT staining by spectrophotometer analysis; assay type: functional; settings: 62/04, 24 h; procedure, shortened: as §1
[4] = test system: Staphylococcus epidermidis; assay: Inhibition of biofilm formation in Staphylococcus epidermidis 76/04 at 8 ug/ml after 24 hrs using MTT staining by spectrophotometer analysis; assay type: functional; settings: 76/04, 24 h; procedure, shortened: as §1
[5] = test system: HaCaT; assay: Cytotoxicity against human HaCaT cells assessed as cell mortality at 16 uM after 24 hrs by LDH release assay relative to control; assay type: cell-based
Procedure, shortened: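 HaCaT cells in DMEM with 2% FBS exposed 24 h to 16 µM compound; LDH released into supernatant measured with commercial kit at 490 nm; % release = (test − untreated low control)/(10% Triton X-100 high control − low control) × 100; three independent experiments in triplicate.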

SMILES: Fc1ccc(NC(=S)Nc2cccc(C(F)(F)F)c2)cc1Cl
- inhibition at 8 µg/mL [1]: 40%
- inhibition at 8 µg/mL [2]: 40%
- inhibition at 8 µg/mL [3]: 40%
- inhibition at 8 µg/mL [4]: 40%
- Activity [5]: 8%

SMILES: FC(F)(F)c1cccc(NC(=S)Nc2cccc(Br)c2)c1
- inhibition at 8 µg/mL [3]: 80%
- inhibition at 8 µg/mL [4]: 70%
- Activity [5]: 0%
